For the experiment, the target named is Hypoxia-inducible factor 1-alpha (Homo sapiens, UniProt Q16665). As to the kind of experiment: Inhibition of HIF1alpha transcriptional activity in hypoxia-induced human HCCLM3 cells co-transfected with luciferase reporter plasmid containing five copies of HREs and pRL-SV40 plasmid encoding Renilla luciferase incubated with compound under normoxia for 1 hr followed by hypoxia induction and measured after 24 hrs by HRE-dependent dual luciferase reporter gene assay. A digest of the protocol: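 LM3 cells co-transfected with firefly luciferase reporter carrying five HRE copies plus pRL-SV40 Renilla plasmid; after transfection treated and kept under hypoxia; firefly luminescence normalized to Renilla. Single-point inhibition rate at 10 μM; IC50 for selected compounds.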
Sequence of Hypoxia-inducible factor 1-alpha (Q16665 whole entry): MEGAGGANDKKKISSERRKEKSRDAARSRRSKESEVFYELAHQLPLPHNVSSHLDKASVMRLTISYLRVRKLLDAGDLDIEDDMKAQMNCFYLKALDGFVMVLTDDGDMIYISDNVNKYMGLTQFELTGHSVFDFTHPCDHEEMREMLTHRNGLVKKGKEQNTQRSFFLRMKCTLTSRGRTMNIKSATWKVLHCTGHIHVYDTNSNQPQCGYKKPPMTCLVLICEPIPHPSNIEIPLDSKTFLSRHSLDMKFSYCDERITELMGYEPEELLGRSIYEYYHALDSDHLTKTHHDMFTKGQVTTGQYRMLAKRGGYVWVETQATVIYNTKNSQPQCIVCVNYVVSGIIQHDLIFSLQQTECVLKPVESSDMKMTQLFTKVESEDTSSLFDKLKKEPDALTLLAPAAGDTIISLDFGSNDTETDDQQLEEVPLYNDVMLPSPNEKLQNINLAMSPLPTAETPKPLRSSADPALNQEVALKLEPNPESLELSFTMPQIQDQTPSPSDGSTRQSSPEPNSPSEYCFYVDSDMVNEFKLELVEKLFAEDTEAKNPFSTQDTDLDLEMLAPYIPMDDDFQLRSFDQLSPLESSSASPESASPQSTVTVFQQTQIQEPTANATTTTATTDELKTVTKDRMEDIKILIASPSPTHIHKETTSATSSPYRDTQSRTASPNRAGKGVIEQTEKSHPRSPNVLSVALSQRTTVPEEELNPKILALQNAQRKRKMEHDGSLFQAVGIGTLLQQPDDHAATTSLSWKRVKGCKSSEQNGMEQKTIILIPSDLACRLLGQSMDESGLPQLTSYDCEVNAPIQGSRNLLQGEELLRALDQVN

Turning to `COC(=O)c1ccc(O)c(NC(=O)COc2ccc(C34CC5CC(CC(C5)C3)C4)cc2)c1`, the IC50 was 3.08 µM.

Consider `O=C(NCCc1ccccc1F)c1ccc(-c2cccs2)cn1`, for which the IC50 stood at 2.48 µM.

Take `O=C(NCCc1ccccc1Cl)c1ccc(-c2ccccc2)cc1`: the half-maximal inhibitory concentration (IC50) was determined as 2.87 µM.

As for `O=C(NCCc1ccncc1)c1ccc(-c2ccccc2)cn1`, the IC50 is 13.8 µM.

`O=C(NCCc1ccncc1)c1nccc(-c2ccccc2)n1`: the IC50 is 10 µM.

For `O=C(NCCc1ccccc1F)c1ccc(-c2ccccc2)cn1`, the half-inhibitory concentration (IC50) amounted to 0.93 µM.

Regarding `Nc1ccc(CCNC(=O)c2ccc(-c3ccccc3)cn2)cc1`, the half-maximal inhibitory concentration (IC50) amounted to 11.6 µM.

Take `O=C(NCCc1ccccc1F)c1ccc(-c2ccccc2F)cn1`: the concentration for half-maximal inhibition (IC50) worked out at 2.16 µM.

In the case of `COc1ccccc1-c1ccc(C(=O)NCCc2ccccc2F)nc1`, the half-inhibitory concentration (IC50) is 0.32 µM.

On to `N#Cc1ccccc1-c1ccc(C(=O)NCCc2ccccc2F)nc1`, for which the half-maximal inhibitory concentration (IC50) turned out to be 8.53 µM.

Consider `Cc1nc(C(=O)NCCc2ccccc2)cs1`, for which the IC50 is 55.7 µM.

Turning to `O=C(NCCc1ccncc1)c1nnc(-c2ccccc2)o1`, the IC50 turned out to be 7.32 µM.

As to `O=C(NCCc1ccccc1)c1ccc(-c2ccccc2)cn1`, the half-maximal inhibitory concentration (IC50) was 4.56 µM.

For `O=C(NCCc1ccccc1F)c1ccc(-c2ccsc2)cn1`, the concentration for half-maximal inhibition (IC50) came out at 1.41 µM.

In the case of `O=C(NCCc1ccccc1Cl)c1ccc(-c2ccccc2)cn1`, the IC50 came out at 9.84 µM.

Turning to `O=C(NCCc1cccc(Cl)c1)c1ccc(-c2ccccc2)cn1`, the concentration for half-maximal inhibition (IC50) stood at 9.84 µM.

`O=C(NCCc1ccccc1F)c1ccc(-c2ccoc2)cn1`: the IC50 was 4.24 µM.

These data come from BindingDB's records for doi:10.1021/acs.jmedchem.9b01313 (Anhui Medical University, 2019).
